The source made the active and inactive calls. The rule behind the calls is not given here.
What was measured:
RAW264.7 = assay: Activation of RXR/LXR heterodimer in mouse RAW264.7 cells assessed as potentiation of T0901317-induced increase in ABCA1 mRNA level at 10 uM by quantitative RT-PCR analysis; assay type: cell-based
In short: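 RAW264.7 macrophages in DMEM/10% FBS, exposed 24 h with or without LXR agonist T0901317; ABCA1 mRNA by SYBR green qRT-PCR, β-actin-normalized, fold vs vehicle; means ± SD of three determinants, one of three independent experiments; one-way ANOVA, Bonferroni.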

Homo sapiens [1] = organism: Homo sapiens; assay: Activation of PPARgamma/RXR heterodimer in human hepatoma cells assessed as increase in ANGPTL4 mRNA level at 10 uM by quantitative RT-PCR analysis; assay type: cell-based
In short: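 HLE human hepatoma cells (DMEM, 10% FBS, 37 °C, 5% CO2) treated with or without rosiglitazone; ANGPTL4 mRNA by SYBR green qRT-PCR, β-actin-normalized delta-delta Ct, fold vs vehicle; means ± SD of three determinants, representative of three experiments.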

F9 = assay: Activation of RAR/RXR heterodimer in mouse F9 cells assessed as increase in CYP26A1 mRNA level at 10 uM by quantitative RT-PCR analysis; assay type: cell-based
In short: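 F9 teratocarcinoma cells on 0.2% gelatin-coated dishes in DMEM/10% FBS; 24 h exposure with or without atRA (0.1 μM). CYP26A1 mRNA by qRT-PCR normalized to β-actin, fold vs vehicle; means ± SD of three determinants, one of three experiments; ANOVA/Bonferroni.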

Homo sapiens [2] = organism: Homo sapiens; assay: Activation of RXR/VDR heterodimer in human hepatoma cells assessed as increase in CYP24A1 mRNA level at 10 uM by quantitative RT-PCR analysis; assay type: cell-based
In short: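 HLE hepatoma cells treated 24 h with or without VD3 (0.1 μM); CYP24A1 mRNA by SYBR green qRT-PCR normalized to β-actin (delta-delta Ct), fold over vehicle; means ± SD of three determinants, representative of three experiments.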

3T3-L1 = assay: Activation of PPARgamma/RXR heterodimer in mouse 3T3-L1 cell assessed as induction of adipogenesis at 10 uM after 6 days by Oil red O-staining; assay type: cell-based
In short: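 3T3-L1 cells grown to confluence, 2 days later induced 48 h with 10% FBS, 5 μg/mL insulin, 0.25 μM dexamethasone, 0.5 mM IBMX, then 48 h insulin-only medium; compounds in DMSO added to postdifferentiation medium for 4 days. Formalin-fixed (10%, 1 h, RT), stained with Oil red O, washed, visualized.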

[3] = Activation of LXR in mouse C2C12 cells assessed as induction of SREBP1 mRNA expression at 10 uM after 24 hrs by quantitative RT-PCR analysis; assay type: cell-based
[4] = Activation of LXR in mouse C2C12 cells assessed as induction of ApoD mRNA expression at 10 uM after 24 hrs by quantitative RT-PCR analysis; assay type: cell-based
In short: (§1)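 C2C12 myoblasts grown in DMEM/10% FBS, differentiated at confluence in 2% horse serum, medium changed every other day for 5 days; myotubes treated 24 h with or without T0901317 (1 μM). Total RNA, DNase-treated, oligo(dT) RT from 0.5 μg, SYBR green qPCR; normalized to β-actin (delta-delta Ct), fold over vehicle; mean ± SD of four determinants, one of two experiments.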

[5] = Activation of LXR in mouse C2C12 cells assessed as induction of LPL mRNA expression at 10 uM after 24 hrs in presence of T0901317 by quantitative RT-PCR analysis; assay type: cell-based; in short: as §1
[6] = Activation of LXR in mouse C2C12 cells assessed as induction of ApoD mRNA expression at 10 uM after 24 hrs in presence of T0901317 by quantitative RT-PCR analysis; assay type: cell-based; in short: as §1
[7] = biological target: T1, Peroxisome proliferator-activated receptor delta (Mus musculus) (UniProt P35396); assay: Activation of PPARdelta in mouse C2C12 cells assessed as induction of FABP3 mRNA expression at 10 uM after 24 hrs by quantitative RT-PCR analysis; assay type: cell-based
T1 sequence (whole entry): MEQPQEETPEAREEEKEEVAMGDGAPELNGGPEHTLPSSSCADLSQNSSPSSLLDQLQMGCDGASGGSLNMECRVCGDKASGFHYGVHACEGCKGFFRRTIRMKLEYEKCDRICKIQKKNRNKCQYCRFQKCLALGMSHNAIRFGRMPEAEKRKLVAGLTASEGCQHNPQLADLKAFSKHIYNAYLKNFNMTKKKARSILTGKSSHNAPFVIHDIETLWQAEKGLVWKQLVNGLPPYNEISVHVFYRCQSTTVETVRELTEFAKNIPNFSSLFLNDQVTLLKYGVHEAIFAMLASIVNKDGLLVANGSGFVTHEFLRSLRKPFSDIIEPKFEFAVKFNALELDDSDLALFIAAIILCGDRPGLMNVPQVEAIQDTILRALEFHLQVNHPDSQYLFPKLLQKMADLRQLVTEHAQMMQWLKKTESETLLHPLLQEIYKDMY
In short: (§2)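 Differentiated C2C12 myotubes (2% horse serum, 5 days) exposed 24 h with or without PPARδ agonist GW501516 (1 μM). mRNA quantified by SYBR green real-time RT-PCR, normalized to β-actin by delta-delta Ct, and expressed as fold induction vs vehicle; means ± SD of four determinants from one of two independent experiments; one-way ANOVA with Bonferroni.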

[8] = biological target: T1, Peroxisome proliferator-activated receptor delta (Mus musculus); assay: Activation of PPARdelta in mouse C2C12 cells assessed as induction of FABP3 mRNA expression at 10 uM after 24 hrs in presence of GW501516 by quantitative RT-PCR analysis; assay type: cell-based; in short: as §2
[9] = biological target: T2, Peroxisome proliferator-activated receptor alpha (Homo sapiens) (UniProt Q07869); assay: Activation of PPARalpha (unknown origin) by receptor-CBP cofactor complex formation assay
T2 sequence (whole entry): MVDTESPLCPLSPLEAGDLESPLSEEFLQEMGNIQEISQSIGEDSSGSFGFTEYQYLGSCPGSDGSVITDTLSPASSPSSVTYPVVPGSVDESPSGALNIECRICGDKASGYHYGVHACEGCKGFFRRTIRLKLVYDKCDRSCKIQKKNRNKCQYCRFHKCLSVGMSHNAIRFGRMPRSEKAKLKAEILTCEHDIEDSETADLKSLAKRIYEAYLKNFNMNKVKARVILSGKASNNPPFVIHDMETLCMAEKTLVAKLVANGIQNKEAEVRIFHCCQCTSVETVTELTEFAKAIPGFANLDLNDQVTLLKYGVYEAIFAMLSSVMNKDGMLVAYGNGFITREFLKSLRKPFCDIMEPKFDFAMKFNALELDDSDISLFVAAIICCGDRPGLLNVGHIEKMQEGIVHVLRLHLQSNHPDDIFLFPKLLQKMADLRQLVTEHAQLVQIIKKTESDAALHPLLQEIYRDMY
In short: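 Cell-free cofactor recruitment ELISA: ligand-dependent binding of PPAR isotypes to CBP, detected by HRP-conjugated anti-PPAR antibody at OD450. Full agonists GW7647 (α), GW1929 (γ), GW501516 (δ) define 100%, vehicle 0%; efficacy as maximum B/Bmax% and potency as EC50.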

Activity [7]: Active
Activity [8]: Active
Activity [9]: inactive
SMILES: CC(C)=CCc1cc([C@@H]2CC(=O)c3ccc(O)c(CC=C(C)C)c3O2)cc2c1OC(C(C)(C)O)C2 (some centres not stated)
Activity (RAW264.7): Active
Activity (Homo sapiens [1]): Active
Activity (F9): Active
Activity (Homo sapiens [2]): Active
Activity (3T3-L1): Active
Activity [3]: Active
Activity [4]: Active
Activity [5]: Active
Activity [6]: inactive

From ChEMBL document CHEMBL3351942, “Rexinoids isolated from Sophora tonkinensis with a gene expression profile distinct from the synthetic rexinoid bexarotene” (J Nat Prod, 2014)
